# This is a sample that favours compounds with a hit; in the whole collection about 1.9% have one here.
# Tb hexokinase – blocks Trypanosoma brucei hexokinase 1 activity. recombinant TbHK1, G6PDH-coupled NADH A340. inhibition, % at 10 µM. 0.11% of 220,000 active. AID 1430;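 active means inhibition of 50% or more in the single-dose primary screen; inactive means inhibition below 50%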
# Ins promoter up – MIN6 insulin promoter up-regulation | MIN6 insulin promoter-GFP reporter, high-content imaging; active compounds read high | z-score at 5 µM | 0.3% of 190,000 active | AID 1625;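 active means z-score above 3 at 5 µM with at least 500 cells counted in the well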
# MT stabilizer – stabilizes microtubules in HeLa cells | % tubulin-high responders, % at 10 µM | HeLa tubulin immunostaining HCS, 24 h; share of cells brighter than vehicle mean+2SD | AID 2205 | 0.83% of 200,000 active;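 active means plate Z-score above 3 for both tubulin-high and condensed-nucleus cell shares, with cell loss under 80%, at 10 µM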;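 further: anti alpha tubulin signal scored within the nucleus-defined area of each cell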
# Autophagy mod – modulators of autophagy; MEF GFP-LC3 puncta imaging; test concentration mostly 10 µM; calls only at 10 µM (by protocol); 0.98% of 190,000 active;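 active means percentage of spot-positive cells more than 3 SD above its plate mean, without a fluorescence outlier flag or 80% toxicity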;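 further: spot-positive cell cutoff set from DMSO-treated cells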
# bCat nuc transl – alters nuclear translocation of beta-catenin in HeLa cells. 0.3% of 190,000 active. nuclear translocation activity, % at 5 µM. immunofluorescence imaging;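 active means nuclear translocation activity above 50% at 5 µM, with a well cell count of 50 or more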;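 further: per-cell ratio of nuclear to cytoplasmic median beta-catenin stain intensity; plate controls were DMSO negative control for no effect and GSK-3 inhibitor IX positive control for full effect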
#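 Test system: HeLa cells, endogenous beta-catenin; Compound: single 5 µM dose plus 0.02–20 µM confirmation series; Times: compound exposure 24 h at 37°C; Signal: fluorescence imaging of beta-catenin antibody stain plus DAPI; Read-out: % activation, nuclear-to-cytoplasmic median beta-catenin signal ratio per cell.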
# The depositor's hits bear a star; i = inactive; ? = inconclusive; . = not tested or not shown; + = active, no number.
SMILES,Tb hexokinase,Ins promoter up,MT stabilizer,Autophagy mod,bCat nuc transl
CC(=O)c1cccc(NC(=O)C(C)N(C)CC(=O)Nc2ccc(Cl)cc2)c1 (configuration not stated),1,-0.36,.,.,0
O=c1[nH]c(-c2cccnc2)nc2sc(-c3ccccc3)cc12,-23,0.6,20*,i,120*
COc1cccc(C2CC(=O)Nc3cc4c(cc32)CCC4)c1 (configuration not stated),-2,.,17*,i,2
CCc1ccc2c(c1)C1(NN=C(c3cccc4ccccc34)S1)C(=O)N2 (configuration not stated),12,.,4,+,8
O=C(N/N=C/c1ccc2c(c1)OCO2)c1ccc2c(c1)OCCO2,-39,0.38,12*,i,.
CCOc1ccccc1-n1nnnc1SCC(=O)O,-2,-0.52,.,.,-1
Clc1ccc(C2=Nn3c(nnc3-c3n[nH]c4c3CCC4)SC2)cc1Cl,3,-1.7,19*,i,-1
COc1ccc(S(=O)(=O)NCC2CCCN(C(=O)c3sccc3C)C2)cc1 (configuration not stated),3,-0.42,1,+,-2
CCOc1cc2c(cc1OCC)C(c1ccc(OC)c(OC)c1)N(c1ccc(C(=O)O)cc1)C(=O)C2 (configuration not stated),-5,1.1,5,i,-6
COC(=O)c1sccc1NC(=O)CC1NCCNC1=O (configuration not stated),-1,-0.51,.,.,1
COC(=O)C/C=C/[C@@H](C)[C@@H](/C=N/OCC[C@@H]1C=C[C@H](OC(C)=O)[C@@H](COC(C)=O)O1)NS(=O)(=O)c1ccc(C)cc1,-4,1.1,2,+,0
Cc1cc(C(=O)Nc2sc3c(c2C#N)CCCC3)no1,-15,.,18*,i,-1
COc1ccc(CNC(=O)Cn2nnc3ccccc3c2=O)cc1,-10,-0.22,.,.,-1
COc1ccc(-c2ccccc2)cc1NCc1ccc(OC)c(OC)c1,-9,-0.47,2,i,-1
CCn1c(C)c(C(C)=O)c(N2CCN(C(c3ccccc3)c3ccccc3)CC2)nc1=S,-22,-0.44,2,+,6
COc1ccc(NC(=O)CC(CC(=O)O)c2cc(OC)c(OC)c(OC)c2)cc1 (configuration not stated),-7,-0.18,.,.,0
CCSc1nnc(CSc2ncccn2)n1C,7,-0.91,2,i,0
CCOC(=O)c1c(-c2ccccc2)oc2cc(CN(C)C)c(O)c(CN(C)C)c12,-26,.,1,+,.
CC(=O)c1c(C)[nH]c(C(=O)CN2C(=O)NC(C)(c3ccc(C)cc3)C2=O)c1C (configuration not stated),-8,-0.83,3,+,-1
COc1ccc(C2=NOC(C(=O)NCc3ccccc3)C2)cc1 (configuration not stated),15,0.13,7,i,154*
COc1ccccc1-c1cc(C(=O)NCCc2ccccc2)no1,-10,.,21*,i,.
COc1cc(C2NC(=S)NC(C)=C2C(=O)Nc2cc(C)cc(C)c2)ccc1O (configuration not stated),1,-0.11,.,.,1
COc1ccc(/C=N/N2CCN(c3ccccc3OC)CC2)cc1OC,4,0.06,3,i,0
COc1ccc2c(C)nc(Nc3nc(C)cc(=O)[nH]3)nc2c1,-13,.,3,+,.
CCCCCCCNC1=CC(=O)CC(c2ccccc2)C1 (configuration not stated),7,-2.6,12*,i,16
SMILES,Tb hexokinase,Ins promoter up,MT stabilizer,Autophagy mod,bCat nuc transl
NNC(=O)c1ccc(N2CCCCCC2)c([N+](=O)[O-])c1,-6,-0.36,.,i,0
COc1ccc(Cl)cc1NC(=S)NNC(=O)c1cccnc1,-21,-0.18,2,+,-1
COCc1cc(N2CCCC2)nc(-c2ccccc2)n1,-1,0.01,3,i,-2
CCOc1ccccc1NC(=O)C1CCN(C(=O)c2cccs2)CC1,6,0.02,3,+,2
O=C(C[n+]1ccccc1)Nc1ccc(Oc2ccccc2)cc1,-1,0.12,1,i,2
CC(C(=O)Nc1ccccc1-c1ccccc1)N(C)Cc1nc2ccccc2c(=O)[nH]1 (configuration not stated),1,-0.08,24*,i,0
COc1ccc(NC(=O)COC(=O)c2ccc([N+](=O)[O-])o2)cc1Cl,-4,0.14,5,i,0
CC1=C(C#N)c2nc(N)c(C#N)c(C)c2/C1=C\c1ccc(C)cc1,-5,0.74,3,+,0
CCOc1ccc(N(Cc2ccc(OC)cc2)C(=O)c2ccco2)cc1,0,-0.41,2,i,-2
CNC(=O)c1nc(C)c(C2(C)CC(c3ccccc3)=NO2)s1 (configuration not stated),-13,-0.26,.,.,-2
COc1ccc(OC)c(N2CC(O)=C(c3nc4ccccc4s3)C2=N)c1,-11,0.75,5,i,-1
COc1cccc(-c2nc(-c3ccccc3)nc(N3CCN(C)CC3)c2C#N)c1,-11,-0.35,19*,i,50*
Cc1ccc2c(C(=O)CNc3nncs3)c(C)[nH]c2c1,-21,-0.07,.,.,-2
N#Cc1c(-c2ccccc2F)cc(C2CC2)nc1SCC(=O)c1cccs1,2,1.3,7,+,-3
CCN1C(=O)/C(=C/c2ccc(C)s2)SC1=Nc1ccc(OC)cc1,-14,0.47,33*,i,5
Cn1c(Cl)c(C(=O)Nc2ccc(Cl)cc2)c2ccccc21,-7,-0.45,28*,i,6
C=CCn1c(C(CC(C)C)CC(C)O)n[nH]c1=S (configuration not stated),0,0.01,2,i,-1
Cc1ccc2oc(-c3cccc(NC(=S)NC(=O)c4cccs4)c3)nc2c1,-13,-0.11,6,i,2
O=C(O)Cc1ccc(NC(=S)Nc2ccc(Br)cc2Cl)cc1,1,-0.16,.,.,1
COc1ccc(CN=C(C)c2c(C(F)(F)F)[nH]n(-c3nc4ccccc4s3)c2=O)cc1,-24,-0.37,1,+,4
CCn1c2ccccc2c2cc(/C=N/NC(=O)c3ccncc3)ccc21,-18,-0.2,13*,i,20
CC(=O)Nc1ccc(/C(C)=N/Nc2nc(Nc3ccccc3)nc(N3CCOCC3)n2)cc1,-16,-0.46,3,+,0
CNC(=S)N1N=C(c2ccc(C)cc2)CC1c1cc(OC)ccc1OC (configuration not stated),-26,-1.2,12*,i,1
O=C(CCCn1cc([N+](=O)[O-])cn1)Nc1cccnc1,-4,-0.6,.,.,0
CCCCCCCCCn1c2c(c(=N)c3c1CCC3)CCC2,12,?,4,i,-5
COC(=O)c1ccccc1NC(=O)NC1CCCCC1,-9,0.13,.,.,1
